According to ChEMBL document CHEMBL4041521, “3-Aroylindoles display antitumor activity in vitro and in vivo: Effects of N1-substituents on biological activity” (Eur J Med Chem, 2017):
Calls of active or inactive are those of the source. The rule behind the calls is not given here.

Experiments:
[1] = target: T1, Protein deacetylase HDAC6 (Homo sapiens, UniProt Q9UBN7); test: Inhibition of recombinant human HDAC6 using fluorogenic substrate by fluorescence assay
T1 sequence (Q9UBN7 whole entry): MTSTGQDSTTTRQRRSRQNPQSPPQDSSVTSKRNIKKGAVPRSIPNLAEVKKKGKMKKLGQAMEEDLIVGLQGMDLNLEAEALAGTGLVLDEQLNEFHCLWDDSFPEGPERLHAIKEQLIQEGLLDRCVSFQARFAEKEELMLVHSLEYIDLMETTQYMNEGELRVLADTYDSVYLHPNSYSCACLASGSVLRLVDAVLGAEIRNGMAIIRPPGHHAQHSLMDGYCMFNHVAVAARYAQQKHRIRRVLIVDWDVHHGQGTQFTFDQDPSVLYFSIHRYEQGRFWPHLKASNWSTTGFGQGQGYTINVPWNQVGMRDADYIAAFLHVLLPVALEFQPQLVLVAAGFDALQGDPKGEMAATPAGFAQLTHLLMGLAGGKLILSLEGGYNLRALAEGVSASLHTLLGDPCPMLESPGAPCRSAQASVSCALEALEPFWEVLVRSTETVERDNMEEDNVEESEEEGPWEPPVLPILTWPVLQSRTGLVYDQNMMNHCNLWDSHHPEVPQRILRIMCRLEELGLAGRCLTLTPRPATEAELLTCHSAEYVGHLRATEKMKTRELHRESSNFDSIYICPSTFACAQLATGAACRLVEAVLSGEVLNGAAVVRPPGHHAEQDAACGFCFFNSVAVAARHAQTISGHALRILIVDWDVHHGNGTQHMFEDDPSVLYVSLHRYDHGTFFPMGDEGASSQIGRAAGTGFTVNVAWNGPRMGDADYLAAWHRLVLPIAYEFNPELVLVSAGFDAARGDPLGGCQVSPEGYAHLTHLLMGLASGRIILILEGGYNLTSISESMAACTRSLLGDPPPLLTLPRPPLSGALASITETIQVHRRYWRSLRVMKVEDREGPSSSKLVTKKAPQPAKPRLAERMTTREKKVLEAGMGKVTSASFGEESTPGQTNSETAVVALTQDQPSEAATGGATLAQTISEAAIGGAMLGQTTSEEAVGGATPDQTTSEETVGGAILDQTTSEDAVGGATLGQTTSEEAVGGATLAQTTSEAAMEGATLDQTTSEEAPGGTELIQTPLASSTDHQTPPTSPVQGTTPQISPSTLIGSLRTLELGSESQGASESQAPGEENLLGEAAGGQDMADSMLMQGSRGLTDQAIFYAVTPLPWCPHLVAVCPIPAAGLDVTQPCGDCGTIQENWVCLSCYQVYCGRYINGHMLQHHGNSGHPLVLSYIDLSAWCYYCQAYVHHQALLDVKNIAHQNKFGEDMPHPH

[2] = Inhibition of HDAC activity in human HeLa cell nuclear extract using fluorometric substrate measured after 30 mins by fluorescence assay; assay type: cell-based
[3] = tested on: PC-3; test: Antiproliferative activity against human PC3 cells measured after 48 hrs by sulforhodamine-B assay; assay type: functional, cell-based; conditions: PC-3, 48 h
[4] = organism: Sus scrofa; test: Inhibition of purified porcine tubulin polymerization at 1 to 10 uM measured every 1 min for 30 mins
[5] = tested on: HCT-116; test: Antiproliferative activity against human HCT116 cells measured after 48 hrs by sulforhodamine-B assay; assay type: functional, cell-based; conditions: HCT-116, 48 h
[6] = target: Histone deacetylase 2 (Homo sapiens, UniProt Q92769); test: Inhibition of recombinant human HDAC2 using fluorogenic substrate by fluorescence assay
[7] = tested on: A549; test: Antiproliferative activity against human A549 cells measured after 48 hrs by sulforhodamine-B assay; assay type: functional, cell-based; conditions: A549, 48 h
[8] = target: Histone deacetylase 1 (Homo sapiens, UniProt Q13547); test: Inhibition of recombinant human HDAC1 using fluorogenic substrate by fluorescence assay
[9] = tested on: Mus musculus; test: Toxicity in human RPMI8226 cells xenografted in athymic mouse assessed as mortality at 1 mg/kg, ip administered once in a week; assay type: organism-based; conditions: in vivo
Method in brief: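 RPMI-8226 xenograft nude mice given bortezomib 1 mg/kg i.p. once a week as reference treatment; animal deaths recorded.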

[10] = organism: Homo sapiens; test: Inhibition of HDAC in human PC3 cells assessed as increase in histone-H3 acetylation by Western blot analysis; assay type: cell-based
Method in brief: (§1)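 PC3 prostate cancer cells treated, then lysed in 20 mM Tris-HCl pH 7.5 with 150 mM NaCl, EDTA/EGTA, phosphatase and protease inhibitors, 0.1% Triton X-100. Lysates spun 13,000 rpm for 30 min, then immunoblotted for acetylated α-tubulin and acetylated histone H3.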

[11] = organism: Homo sapiens; test: Inhibition of HDAC in human PC3 cells assessed as increase in alpha-tubulin acetylation by Western blot analysis; assay type: cell-based; method in brief: as §1
[12] = organism: Sus scrofa; test: Inhibition of purified porcine tubulin polymerization measured every 1 min for 30 mins
[13] = organism: Homo sapiens; test: Selectivity ratio of IC50 for recombinant human HDAC8 to IC50 for recombinant human HDAC6
[14] = organism: Homo sapiens; test: Inhibition of HDAC in human PC3 cells assessed as increase in histone-H3 acetylation at 0.01 to 10 uM by Western blot analysis; assay type: cell-based; method in brief: as §1
[15] = organism: Sus scrofa; test: Inhibition of purified porcine tubulin polymerization at 10 uM measured every 1 min for 30 mins
[16] = organism: Homo sapiens; test: Inhibition of tubulin polymerization in human PC3 cells assessed as […] in MPM2 expression at 0.01 to 10 uM by Western blot analysis; assay type: cell-based

Sequence of Histone deacetylase 2 (Q92769 whole entry): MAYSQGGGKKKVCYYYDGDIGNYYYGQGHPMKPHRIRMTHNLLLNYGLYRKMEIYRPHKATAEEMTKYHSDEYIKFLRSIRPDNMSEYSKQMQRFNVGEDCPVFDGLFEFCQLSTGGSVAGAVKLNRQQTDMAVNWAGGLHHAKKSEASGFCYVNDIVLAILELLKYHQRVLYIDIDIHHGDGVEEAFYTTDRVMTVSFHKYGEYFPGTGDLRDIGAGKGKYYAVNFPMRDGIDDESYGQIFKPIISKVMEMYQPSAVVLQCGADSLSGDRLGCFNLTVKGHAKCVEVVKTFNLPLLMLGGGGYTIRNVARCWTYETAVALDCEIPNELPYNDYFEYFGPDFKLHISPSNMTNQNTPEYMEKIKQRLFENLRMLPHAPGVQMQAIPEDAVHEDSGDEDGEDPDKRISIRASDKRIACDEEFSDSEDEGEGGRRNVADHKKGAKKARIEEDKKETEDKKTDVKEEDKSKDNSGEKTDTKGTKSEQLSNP
Sequence of Histone deacetylase 1 (Q13547 whole entry): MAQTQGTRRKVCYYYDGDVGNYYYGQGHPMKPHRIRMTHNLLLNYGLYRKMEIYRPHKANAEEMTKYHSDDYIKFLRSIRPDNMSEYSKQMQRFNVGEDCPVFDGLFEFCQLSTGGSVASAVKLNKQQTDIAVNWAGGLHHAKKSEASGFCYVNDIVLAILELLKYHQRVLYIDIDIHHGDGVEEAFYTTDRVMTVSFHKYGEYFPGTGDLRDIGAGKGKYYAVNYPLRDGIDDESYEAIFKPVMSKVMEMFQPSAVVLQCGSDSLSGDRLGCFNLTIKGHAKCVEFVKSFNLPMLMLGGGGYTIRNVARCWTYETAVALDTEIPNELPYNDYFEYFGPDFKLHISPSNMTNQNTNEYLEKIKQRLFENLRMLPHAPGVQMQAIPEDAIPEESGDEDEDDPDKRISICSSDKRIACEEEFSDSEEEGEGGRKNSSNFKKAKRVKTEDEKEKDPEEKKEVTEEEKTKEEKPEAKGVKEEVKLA

SMILES	IC50 [1] [nM]	IC50 [2] [nM]	IC50 [3] [nM]	inhibition [4]	IC50 [5] [nM]	IC50 [6] [nM]	IC50 [7] [nM]	IC50 [8] [nM]	Activity [9]	inhibition [10]	alpha-tubulin acetylation increase [11]	inhibition [12]	Ratio IC50 [13]	inhibition [14]	inhibition [15]	inhibition [16]
COc1ccc2c(C(=O)c3cc(OC)c(OC)c(OC)c3)cn(S(=O)(=O)c3ccc(/C=C/C(=O)NO)cc3)c2c1	> 10000	> 10000	66.7	Active	70.3	> 10000	120	> 10000								
CC(C)C[C@H](NC(=O)[C@H](Cc1ccccc1)NC(=O)c1cnccn1)B(O)O [BORTEZOMIB]									Toxic							
COc1ccc2c(C(=O)c3cc(OC)c(OC)c(OC)c3)cn(Cc3ccc(/C=C/C(=O)NO)cc3)c2c1	70.5	147	666		1670	288	678	130		Dose-dependent effect	Dose-dependent effect	Dose-dependent effect				
CN1CCc2c(c3ccccc3n2Cc2ccc(C(=O)NO)cc2)C1													14			
COc1cc(C(=O)c2cn(S(=O)(=O)c3cccc(/C=C/C(=O)NO)c3)c3ccccc23)cc(OC)c1OC	792	172	5770		6680	2320	4590	139						inactive	inactive	inactive
COc1cc(C(=O)c2cn(Cc3ccc(/C=C/C(=O)NO)cc3)c3ccccc23)cc(OC)c1OC	138	178	2600		5500	386	1900	141		Dose-dependent effect	Dose-dependent effect				inactive	inactive
COc1ccc2c(C(=O)c3cc(OC)c(OC)c(OC)c3)cn(Cc3ccc(C(=O)Nc4ccccc4N)cc3)c2c1		> 10000	157		231		208					Dose-dependent effect				
COc1ccc(C(=O)c2cn(Cc3ccc(C(=O)NO)cc3)c3cc(OC)ccc23)cc1	108	145	1840		1900	209	940	158		Dose-dependent effect	Dose-dependent effect				inactive	inactive
